Source: ChEMBL document CHEMBL1131066, “2-Substituted aminopyrido[2,3-d]pyrimidin-7(8H)-ones. structure-activity relationships against selected tyrosine kinases and in vitro and in vivo anticancer activity” (J Med Chem, 1998)
Where “and” joins values, the source holds several entries; their conditions need not be identical. Identical values can stand only once.

Key:
C6 [1] = experiment: Weight change of C6 glioma tumor cells in mice at 100 mg/kg peroral dose, days 1-15 administration; type: functional, organism-based; set-up: dose 100 mg/kg; conditions: Mus musculus
Procedure, shortened: (§1)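 Tumor-bearing nude mice (NCr nu/nu, 18–22 g, 6–8 per group) were implanted in the right axilla with tumor fragments on day 0 and dosed by average cage weight. Vehicle was 50 mM sodium lactate pH 4.0, or 0.5% methyl cellulose suspension; cisplatin was given in saline. Host body weight change is given as the maximum treatment-related weight loss.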

[2] = molecular target: T1, Platelet-derived growth factor receptor beta (Mus musculus, UniProt P05622); experiment: Inhibition of Platelet-derived growth factor receptor (PDGFr)
T1 sequence (P05622 whole entry): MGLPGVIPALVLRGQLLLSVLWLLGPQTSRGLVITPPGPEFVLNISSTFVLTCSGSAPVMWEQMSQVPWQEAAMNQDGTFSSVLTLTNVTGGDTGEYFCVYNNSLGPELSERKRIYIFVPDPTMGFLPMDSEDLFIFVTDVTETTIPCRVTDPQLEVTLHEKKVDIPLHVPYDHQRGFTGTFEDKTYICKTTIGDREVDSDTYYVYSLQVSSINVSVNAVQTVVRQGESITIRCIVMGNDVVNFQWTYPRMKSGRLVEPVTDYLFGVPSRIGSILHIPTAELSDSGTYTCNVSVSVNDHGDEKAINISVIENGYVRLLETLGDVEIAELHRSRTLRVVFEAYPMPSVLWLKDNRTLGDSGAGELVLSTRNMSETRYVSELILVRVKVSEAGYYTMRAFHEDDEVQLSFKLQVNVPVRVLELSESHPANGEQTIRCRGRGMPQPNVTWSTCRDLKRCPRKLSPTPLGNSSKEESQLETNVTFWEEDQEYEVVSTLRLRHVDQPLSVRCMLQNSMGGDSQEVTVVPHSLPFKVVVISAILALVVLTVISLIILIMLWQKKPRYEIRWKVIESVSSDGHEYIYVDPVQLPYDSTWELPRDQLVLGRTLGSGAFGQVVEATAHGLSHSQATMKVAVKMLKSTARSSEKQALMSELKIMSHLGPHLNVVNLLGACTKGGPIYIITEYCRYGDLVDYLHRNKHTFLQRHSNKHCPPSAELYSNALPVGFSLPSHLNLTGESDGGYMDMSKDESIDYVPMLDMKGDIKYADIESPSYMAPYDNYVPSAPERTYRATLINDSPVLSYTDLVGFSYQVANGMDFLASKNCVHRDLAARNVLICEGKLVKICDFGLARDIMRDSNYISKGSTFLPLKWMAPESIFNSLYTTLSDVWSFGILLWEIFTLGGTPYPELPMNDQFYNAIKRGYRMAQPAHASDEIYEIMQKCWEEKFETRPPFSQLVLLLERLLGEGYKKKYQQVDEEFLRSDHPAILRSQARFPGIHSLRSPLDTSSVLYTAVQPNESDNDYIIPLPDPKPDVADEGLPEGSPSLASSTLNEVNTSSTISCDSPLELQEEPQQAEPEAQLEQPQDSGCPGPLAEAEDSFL
Procedure, shortened: (§2)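 Recombinant kinases (PDGFr-β, FGFr-1, c-Src), enzyme inhibition IC50. Mean of at least two separate determinations, each done in triplicate; replicate values typically varied under 30%.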

[3] = molecular target: T2, Platelet-derived growth factor receptor (PDGFr) (Rattus norvegicus, UniProt P20786+Q05030); experiment: Inhibition of Platelet-derived growth factor receptor autophosphorylation in C6 cells; type: functional, cell-based
Procedure, shortened: (§3)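 Serum-starved 24 h (C6 rat glioma; PDGF-B-transfected NIH3T3), incubated 2 h with a range of concentrations, then stimulated 5 min with 25 ng/mL PDGF-BB. Lysates or immunoprecipitates Western blotted with antiphosphotyrosine antibody, ECL detection. IC50.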

C6 [4] = experiment: C6 cell growth in soft agar with discontinued treatment; type: functional, cell-based, Rattus norvegicus; conditions: Rattus norvegicus, C6
Procedure, shortened: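 C6 rat glioma cells given 3-day exposure to a concentration series, then washed free of inhibitor and plated in drug-free soft agar; colonies stained and counted after two weeks. IC50; mean of two experiments, each in duplicate.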

[5] = molecular target: Proto-oncogene tyrosine-protein kinase Src (Gallus gallus, UniProt P00523); experiment: Inhibition of avian c-Src tyrosine kinase
HT-29 [6] = experiment: Net reduction in tumor burden between first and last treatments of HT-29 cell tumors in mice at 200 mg/kg ip dose, days 15-29 administration; type: functional, Mus musculus; conditions: route intraperitoneal
Procedure, shortened: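 NCr nu/nu nude mice (18–22 g, 6–8 per group, randomized) had tumor fragments, kept by serial passage in nude mice, implanted in the right axilla on day 0. Mice were dosed by average cage weight on the listed days, over a range from toxic to ineffective doses. Vehicle was 50 mM sodium lactate pH 4.0 or 0.5% methyl cellulose suspension. Net log cell kill was taken between first and last treatments.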

[7] = molecular target: T3, Platelet-derived growth factor receptor (Mus musculus, UniProt P05622+P26618); experiment: (§4) Inhibition of Platelet-derived growth factor receptor autophosphorylation in NIH3T3 cells; type: functional, cell-based; procedure, shortened: as §3
C6 [8] = experiment: (§5) Inhibition of C6 cell proliferation in sulforhodamine B assay; type: functional, cell-based; conditions: Rattus norvegicus
Procedure, shortened: (§6)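 C6 rat glioma cells (F10 Ham's, 15% horse serum, 2.5% fetal calf serum) seeded and allowed 24 h to attach, then given serial 2-fold compound dilutions; 4 d at 37 °C, 5% CO2; growth read by sulforhodamine B staining. IC50; mean of two experiments, each in triplicate.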

HT-29 [9] = experiment: Weight change of HT-29 cell tumors in mice at 200 mg/kg ip dose, days 15-29 administration; type: functional, Mus musculus; conditions: route intraperitoneal; procedure, shortened: as §1
C6 [10] = experiment: as §5; type: functional, cell-based, Rattus norvegicus; conditions: Rattus norvegicus, C6; procedure, shortened: as §6
COLO 205 [11] = experiment: Difference in days for treated (T) and control (C) COLO 205 cell tumors to reach 750 mg in mice at 200 mg/kg ip dose, days 14-28 administration; type: functional, Mus musculus; conditions: route intraperitoneal
Procedure, shortened: (§7)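 Nude mice (NCr nu/nu), 18–22 g, 6–8 per group, randomized and implanted with serially passaged tumor fragments in the right axilla on day 0. Dosed by average cage weight. Vehicle was 50 mM sodium lactate buffer, pH 4.0, or a 0.5% methyl cellulose suspension for one compound. Cisplatin was given in saline. T − C is the difference in days for treated and control tumors to reach 750 mg.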

Mus musculus [12] = experiment: Difference in days for treated (T) and control (C) PDGF-transfected mouse fibroblast tumors to reach 750 mg in mice at 100 mg/kg peroral dose, days 1-15 administration; type: functional; conditions: route intraperitoneal, in the assay text read “intraperitoneal” for “peroral”; procedure, shortened: as §7
C6 [13] = experiment: C6 cell growth in soft agar with continuous treatment; type: functional, cell-based, Rattus norvegicus; conditions: Rattus norvegicus, C6
Procedure, shortened: (§8)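 C6 rat glioma cells (F10 Ham's with 15% horse serum, 2.5% fetal calf serum) exposed 3 days to a concentration series, then plated in soft agar with compound still present at the same concentration; colonies stained and counted after two weeks. IC50; mean of two experiments, each in duplicate.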

C6 [14] = experiment: C6 glioma cell growth in soft agar with discontinued treatment; type: functional, cell-based; conditions: Rattus norvegicus
Procedure, shortened: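 C6 rat glioma cells (F10 Ham's, 15% horse serum, 2.5% fetal calf serum) exposed to a range of concentrations for 3 days, washed free of inhibitor, plated in drug-free soft agar. Colonies stained and counted after two weeks. IC50; mean of two experiments, each in duplicate.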

HT-29 [15] = experiment: Difference in days for treated (T) and control (C) HT-29 cell tumors to reach 750 mg in mice at 200 mg/kg ip dose, days 15-29 administration; type: functional, Mus musculus; conditions: route intraperitoneal; procedure, shortened: as §7
Mus musculus [16] = experiment: Net reduction in tumor burden between the first and last treatments of PDGF-transfected fibroblast cells in mice at 100 mg/kg intraperitoneal dose, days 1-15 administration
[17] = molecular target: T2, Platelet-derived growth factor receptor (PDGFr); experiment: Inhibition of PDGF-induced autophosphorylation of PDGF-R in C6 cells
[18] = molecular target: Epidermal growth factor receptor (Homo sapiens, UniProt P00533); experiment: Inhibitory concentration was evaluated against epidermal growth factor receptor (EGFr) tyrosine kinase
Sequence of Epidermal growth factor receptor (P00533 whole entry): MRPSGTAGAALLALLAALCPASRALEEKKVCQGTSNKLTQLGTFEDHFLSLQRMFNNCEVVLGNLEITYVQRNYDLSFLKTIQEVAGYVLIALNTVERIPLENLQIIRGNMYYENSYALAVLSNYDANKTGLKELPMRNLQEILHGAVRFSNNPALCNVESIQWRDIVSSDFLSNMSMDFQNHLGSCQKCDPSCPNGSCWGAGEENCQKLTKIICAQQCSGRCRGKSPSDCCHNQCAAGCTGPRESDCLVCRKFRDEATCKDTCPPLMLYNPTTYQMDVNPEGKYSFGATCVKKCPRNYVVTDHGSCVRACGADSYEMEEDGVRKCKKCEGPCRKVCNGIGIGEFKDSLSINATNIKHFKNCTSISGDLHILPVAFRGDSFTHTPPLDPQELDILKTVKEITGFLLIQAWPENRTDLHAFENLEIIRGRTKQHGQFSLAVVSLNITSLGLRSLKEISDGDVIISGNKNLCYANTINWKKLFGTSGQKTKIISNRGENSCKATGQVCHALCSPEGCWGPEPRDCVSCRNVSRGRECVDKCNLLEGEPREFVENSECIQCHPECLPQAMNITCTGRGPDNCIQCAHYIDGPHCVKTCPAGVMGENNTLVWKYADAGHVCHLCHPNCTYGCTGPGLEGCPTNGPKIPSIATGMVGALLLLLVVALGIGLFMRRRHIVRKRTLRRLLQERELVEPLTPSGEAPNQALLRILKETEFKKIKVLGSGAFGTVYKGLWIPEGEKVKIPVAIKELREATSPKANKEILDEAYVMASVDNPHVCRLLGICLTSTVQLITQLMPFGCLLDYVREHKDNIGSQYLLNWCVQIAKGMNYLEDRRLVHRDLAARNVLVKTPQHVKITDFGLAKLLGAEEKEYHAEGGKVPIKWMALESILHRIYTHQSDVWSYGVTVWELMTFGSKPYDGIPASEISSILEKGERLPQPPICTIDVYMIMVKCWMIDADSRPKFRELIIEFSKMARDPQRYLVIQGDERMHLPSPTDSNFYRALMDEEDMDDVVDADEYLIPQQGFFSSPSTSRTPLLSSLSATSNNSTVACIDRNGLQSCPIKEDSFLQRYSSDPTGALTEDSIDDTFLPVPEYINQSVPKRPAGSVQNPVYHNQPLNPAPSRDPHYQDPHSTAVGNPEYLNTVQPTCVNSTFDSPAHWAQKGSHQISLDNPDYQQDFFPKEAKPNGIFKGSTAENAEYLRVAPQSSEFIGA

C6 [19] = experiment: Difference in days for treated (T) and control (C) C6 glioma cell tumors to reach 750 mg in mice at 100 mg/kg peroral dose, days 1-15 administration; type: functional, Mus musculus; conditions: route oral; procedure, shortened: as §7
[20] = molecular target: Proto-oncogene tyrosine-protein kinase Src (Homo sapiens, UniProt P12931); experiment: Inhibition of c-Src tyrosine kinase; procedure, shortened: as §2
Sequence of Proto-oncogene tyrosine-protein kinase Src (Homo sapiens, UniProt P12931) (P12931 2-536 limits assumed): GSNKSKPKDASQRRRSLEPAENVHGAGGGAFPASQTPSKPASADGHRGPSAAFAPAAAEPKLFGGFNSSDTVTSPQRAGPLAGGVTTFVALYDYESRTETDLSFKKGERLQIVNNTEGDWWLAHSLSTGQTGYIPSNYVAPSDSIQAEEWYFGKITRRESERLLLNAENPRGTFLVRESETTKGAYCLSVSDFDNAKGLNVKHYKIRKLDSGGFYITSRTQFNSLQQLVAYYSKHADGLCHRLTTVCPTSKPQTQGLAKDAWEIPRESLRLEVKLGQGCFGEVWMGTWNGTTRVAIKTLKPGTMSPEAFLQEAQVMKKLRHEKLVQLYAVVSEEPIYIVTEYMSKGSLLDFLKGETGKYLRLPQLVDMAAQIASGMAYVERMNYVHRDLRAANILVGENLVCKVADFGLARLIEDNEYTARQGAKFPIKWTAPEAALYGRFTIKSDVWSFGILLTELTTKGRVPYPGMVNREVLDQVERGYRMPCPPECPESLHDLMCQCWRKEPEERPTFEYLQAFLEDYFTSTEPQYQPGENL

NIH3T3 = experiment: Inhibition of NIH3T3 proliferation by sulforhodamine B assay; type: functional, cell-based, Mus musculus; conditions: nih3t3
SK-OV-3 [21] = experiment: Difference in days for treated (T) and control (C) SKOV-3 cell tumors to reach 750 mg in mice at 200 mg/kg ip dose, days 20-34 administration; type: functional; conditions: route intraperitoneal; procedure, shortened: as §7
[22] = molecular target: T1, Platelet-derived growth factor receptor beta; experiment: Inhibitory concentration was evaluated against Platelet-derived growth factor receptor beta (PDGFr) tyrosine kinase
C6 [23] = experiment: C6 glioma cell growth in soft agar with continuous treatment; type: functional, cell-based; conditions: Rattus norvegicus; procedure, shortened: as §8
COLO 205 [24] = experiment: Weight change of COLO 205 cell tumors in mice at 200 mg/kg ip dose, days 14-28 administration; type: functional, Mus musculus; conditions: route intraperitoneal; procedure, shortened: as §1
SK-OV-3 [25] = experiment: Weight change of SK-OV-3 cell tumors in mice at 200 mg/kg peroral dose, days 20-34 administration; type: functional; conditions: route intraperitoneal, in the assay text read “intraperitoneal” for “peroral”
[26] = molecular target: T3, Platelet-derived growth factor receptor; experiment: as §4; type: functional, cell-based; procedure, shortened: as §3; remark: listed apart in the source

In the case of `Cn1c(=O)c(-c2c(Cl)cccc2Cl)cc2cnc(Nc3ccccc3)nc21`, the Weight change (C6 [1]) is reported as “Weight gain”, the IC50 [2] is reported as 400 nM and the IC50 [3] is reported as 38 nM. It also gave an IC50 (C6 [4]) of 2900 nM, an IC50 [5] of 20 nM and a Net cell kill (HT-29 [6]) of -0.5 log10. The IC50 [7] was 20 nM, the IC50 (C6 [8]) was 1800 nM and the Weight change (HT-29 [9]) was -2 g. The IC50 (C6 [10]) was 1800 nM, the T-C (COLO 205 [11]) was -3.2 days and the T-C (Mus musculus [12]) was 1.7 days. The IC50 (C6 [13]) was 1100 nM, the IC50 (C6 [14]) was 2900 nM and the T-C (HT-29 [15]) was 1.1 days. It also gave a Net cell kill (Mus musculus [16]) of -2.1 log10, an IC50 [17] of 38 nM and an IC50 [18] of 260 nM. For the same compound, the T-C (C6 [19]) was -1.1 days, the IC50 [20] was 17 nM and the IC50 (NIH3T3) was 105 nM and 410 nM. The T-C (SK-OV-3 [21]) was -0.4 days, the IC50 [22] was 400 nM and the IC50 (C6 [23]) was 1100 nM. It also gave a Weight change (COLO 205 [24]) of -2 g, a Weight change (SK-OV-3 [25]) of -2 g and an IC50 [26] of 20 nM.
